APOBEC3A inh = APOBEC3A ssDNA deaminase inhibitors, primary screen, selectivity assay for APOBEC3G inhibitor project, biochemical, FAM/TAMRA oligo cleavage fluorescence | recombinant A3A, FAM/TAMRA ssDNA deamination fluorescence | inhibition, % at 20 µM | hit rate 0.41% among 330,000 | AID 493011, 2011;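 active = at least 40% inhibition at 20 µM here, with at most 30% in a related deaminase screen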;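 also: plate controls were A3A with DMSO for no effect and wells lacking A3A enzyme for full effect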
Mot1-301 SUMO = yeast Mot1-301 growth rescue at high temperature, primary screen, SUMOylation pathway inhibitor project, S. cerevisiae, ATP luminescence, 38.5C. AID 2716, 2010. S. cerevisiae Mot1-301 growth rescue; percent above DMSO median, 100 means doubled. hit rate 1% among 320,000. growth rescue, % at 18.8 µM;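 active = every valid replicate shows activation above 250% relative to neutral control wells; inactive = the rest, any valid replicate at or below 250%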;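 also: OY570 slx delta 5 strain wells were the positive control but not used for scaling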
APOBEC3G inh = APOBEC3G DNA deaminase inhibitors, primary screen, biochemical, fluorescence, single-stranded DNA substrate, uHTS. DNA dC->dU-editing enzyme APOBEC-3G (Homo sapiens), Q9HC16. recombinant A3G, ssDNA deamination FAM/TAMRA fluorescence. inhibition, % at 20 µM. hit rate 0.28% among 330,000. AID 493012, 2011;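 active = inhibition of at least 40% at 20 µM, with no more than 30% in the related APOBEC3A deaminase screen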;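 also: plate controls were DMSO wells with A3G for no effect and wells lacking A3G enzyme for full effect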
Target sequence (Q9HC16 whole entry, looked up): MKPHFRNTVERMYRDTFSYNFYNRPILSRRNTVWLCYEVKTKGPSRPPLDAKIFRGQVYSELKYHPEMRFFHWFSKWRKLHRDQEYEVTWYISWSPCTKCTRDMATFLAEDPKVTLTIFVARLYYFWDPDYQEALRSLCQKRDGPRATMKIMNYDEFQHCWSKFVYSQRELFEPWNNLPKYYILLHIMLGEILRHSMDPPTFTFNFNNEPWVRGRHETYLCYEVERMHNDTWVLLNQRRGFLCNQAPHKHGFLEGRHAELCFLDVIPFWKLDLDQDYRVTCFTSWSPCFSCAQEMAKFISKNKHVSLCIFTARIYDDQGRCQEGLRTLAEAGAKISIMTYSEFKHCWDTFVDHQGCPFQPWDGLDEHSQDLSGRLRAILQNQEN
ASAP1 inh = inhibitors of human ASAP1 ArfGAP activity, primary screen, biochemical, fluorescence polarization. ASAP1-stimulated ARF1 GTP hydrolysis, GDP FP detection. inhibition, % at 16.5 µM. hit rate 0.19% among 360,000. AID 624377, 2012; in the data active = inhibition above about 25%;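 also: 0% = vehicle with enzyme and substrate and 100% = no enzyme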
Statin myotox sup = suppressors of statin myotoxicity in C2C12 myotubes, primary screen, cell-based, single point, plate reader. C2C12 myotubes + simvastatin, ATP luminescence, 48 h; scaled: DMSO 0, geranylgeraniol control 100. rescue of ATP level, % at 7.49 µM. hit rate 0.78% among 330,000. AID 602340, 2012;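 active = mean ATP rescue above about 67%, or every replicate alone reaching that limit, limit read from the data, passing the limit was not always enough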;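 also: myotubes were challenged with 10 µM simvastatin during compound exposure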
ARFGAP1 inh = inhibitors of rat ARFGAP1 GAP activity, primary screen, biochemical, fluorescence polarization, GDP tracer; hit rate 0.26% among 360,000; Arfgap1-stimulated ARF1 GTP hydrolysis, GDP FP detection; ADP-ribosylation factor GTPase-activating protein 1 (Rattus norvegicus), Q62848; inhibition, % at 16.5 µM;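 active = inhibition above a per-plate limit, mean inhibition of low control wells plus 3 SD, cut at about 25% in these data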;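 also: 0% = DMSO wells with enzyme and 100% = wells lacking Arfgap1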
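System: truncated rat Arfgap1 GAP domain / Medium: HEPES-based buffer, pH 7.5 / Also added: N-terminally truncated human ARF1-GTP substrate / Incubation: enzyme reaction 120 min at 25 °C after 20 min preincubation / Measured by: FP of antibody-bound GDP Alexa 633 tracer, ex 620/em 688 nm / Replicates: singlicate, each compound tested once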
* hit, by the source's call. Rows were chosen to be rich in hits. Some 2.1% of all compounds tested hit in one or more screens of this group.

`CO[C@H]1CC[C@@H]2CCN(C)C(=O)C[C@@H](c3ccccc3)CN(C)C(=O)c3cccc(C#N)c3OC[C@H]1O2` gave Statin myotox sup -4.
For Cc1ccc2sc(N3CCN(C(=O)c4ccc([N+](=O)[O-])o4)CC3)nc2c1C the results were APOBEC3A inh 0, Mot1-301 SUMO 13, APOBEC3G inh -4, ASAP1 inh -7, Statin myotox sup 85* and ARFGAP1 inh 8.
`CCOC(=O)N1CCN(C(=O)CSCC(=O)Nc2nc(-c3ccc4c(c3)OCO4)cs2)CC1` gave APOBEC3A inh 6, Mot1-301 SUMO -5, APOBEC3G inh 2 and Statin myotox sup 122*.
Screening Cc1ccc(NC(=O)CSCC(=O)Nc2ccc(N3CCOCC3)c(Cl)c2)cc1 returned APOBEC3A inh 0, Mot1-301 SUMO 15, APOBEC3G inh -3, ASAP1 inh 6, Statin myotox sup 121* and ARFGAP1 inh -3.
O=C(Cc1ccccn1)NCC[C@H]1CC[C@H](NC(=O)c2ccccc2F)[C@@H](CO)O1 was read as Statin myotox sup 1.
C[C@H](CO)N1C[C@H](C)[C@H](CN(C)C(=O)Cc2ccccn2)Oc2ncc(-c3ccncc3)cc2C1=O was read as Statin myotox sup -9.
Cc1ccc(CN(C(=O)c2ccco2)C(C(=O)NC2CCCC2)c2ccc(N3CCOCC3)cc2)cc1 (stereo not given) was read as APOBEC3A inh -3, Mot1-301 SUMO 127, APOBEC3G inh -1, ASAP1 inh 2, Statin myotox sup 119* and ARFGAP1 inh 13.
Screening C[C@H](CO)N1C[C@H](C)[C@H](CN(C)Cc2ccc(C(=O)Nc3ccccc3N)cc2)Oc2ccc(NC(=O)Cc3cn(C)c4ccccc34)cc2C1=O returned Statin myotox sup 97*.
CC(C)NC(=O)C(=O)Nc1cc2c3c(c1)CCC(=O)N3CCC2 was read as APOBEC3A inh -4, Mot1-301 SUMO 3, APOBEC3G inh -2, ASAP1 inh -7, Statin myotox sup -1 and ARFGAP1 inh 3.
C[C@H](CO)N1C[C@H](C)[C@H](CN(C)Cc2ccc(C(=O)Nc3ccccc3N)cc2)Oc2ccc(NC(=O)Nc3cccc4ccccc34)cc2CC1=O was read as Statin myotox sup 240*.
Screening Cc1cc(C)c(C)c(OCCN2CC(C)OC(C)C2)c1 (stereo not given) returned APOBEC3A inh -6, Mot1-301 SUMO 17, APOBEC3G inh -11, ASAP1 inh -3, Statin myotox sup 9 and ARFGAP1 inh -9.
[N-]=[N+]=CC(=O)C(c1ccccc1)(c1ccccc1)c1ccccc1 was read as APOBEC3A inh -2, Mot1-301 SUMO 44, APOBEC3G inh -4, ASAP1 inh 4 and ARFGAP1 inh 1.
`Cc1cc([N+](=O)[O-])cnc1NC(C)c1ccccc1` (stereo not given) gave APOBEC3A inh 3, Mot1-301 SUMO 330*, APOBEC3G inh -1, ASAP1 inh 12, Statin myotox sup -3 and ARFGAP1 inh -3.
For CCOc1ccccc1Nc1nnc(SCC(=O)Nc2cccc(S(=O)(=O)NC3=NCCCCC3)c2)s1 the results were APOBEC3A inh -5, Mot1-301 SUMO 677*, APOBEC3G inh -5, ASAP1 inh -2, Statin myotox sup 4 and ARFGAP1 inh -5.
Cc1ccc(NS(=O)(=O)c2ccc(OCC(=O)N3CCOCC3)cc2)cc1 was read as APOBEC3A inh 0, Mot1-301 SUMO 0, APOBEC3G inh -3, ASAP1 inh 7, Statin myotox sup 0 and ARFGAP1 inh -4.
CN(C)S(=O)(=O)c1cccc(C(=O)Nc2ccccc2)c1 was read as APOBEC3A inh -3, Mot1-301 SUMO -27, APOBEC3G inh -7, ASAP1 inh 2 and ARFGAP1 inh 0.
